Laboratory results published in ChEMBL document CHEMBL1157466, “Antifouling activity of meroditerpenoids from the marine brown alga Halidrys siliquosa” (J Nat Prod, 2008).
Converted amounts (≈) assume the structure as drawn.

Assays:
Cobetia marina = assay: Antibacterial activity against Cobetia marina ATCC 25374 after 24 hrs by microtiter broth dilution method; type: functional
Method in brief: (§1)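 Marine bacteria at 2×10^8 cells/mL incubated with compound (0.5, 1, 2.5, 5, 10, 25, 50, 100 µg/mL) in Mueller Hinton broth supplemented with NaCl (15 g/L), 25 °C, 24 h, 96-well format. Six replicates per treatment alongside a seawater control. MIC read against the seawater control by microtiter broth dilution.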

Marinobacterium stanieri = assay: Antibacterial activity against Marinobacterium stanieri ATCC 27130 after 24 hrs by microtiter broth dilution method; type: functional; method in brief: as §1
Aliivibrio fischeri = assay: Antibacterial activity against Vibrio fischeri ATCC 7744 after 24 hrs by microtiter broth dilution method; type: functional; method in brief: as §1
[1] = tested on: Pseudoalteromonas haloplanktis; assay: Antibacterial activity against Pseudoalteromonas haloplanktis after 24 hrs by microtiter broth dilution method; type: functional; method in brief: as §1
Amphibalanus amphitrite = assay: Antifouling activity in Balanus amphitrite assessed as inhibition of cyprid larvae settlement after 24 hrs; type: functional, organism-based
Method in brief: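 Cyprids obtained by filtration 4 days after larval release from field-collected adults. 10–15 cyprids per well in 2 mL seawater containing compound at 0.5–100 µg/mL (0.5, 1, 2.5, 5, 10, 25, 50, 100). Kept in darkness at 28 °C for 24 h, six replicates. Larvae scored as dead, settled or swimming under a dissecting microscope. EC50 calculated as 50% settlement inhibition relative to the seawater control.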

[2] = Toxicity against Balanus amphitrite stage 2 nauplii after 24 hrs; type: organism-based; details: amphibalanus amphitrite, in vivo
Method in brief: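 Ten to fifteen stage-II barnacle nauplii per well in 2 mL solution; compounds at 0.5, 1, 2.5, 5, 10, 25, 50 and 100 µg/mL; six replicates per treatment and control. Swimming and dead nauplii counted after 24 h exposure; LC50 is the concentration giving 50% mortality relative to control, derived from the dose-response data.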

[3] = Amphibalanus amphitrite, 24 h, read-out: EC50
[4] = Cobetia marina, ATCC 25374, 24 h, read-out: MIC
[5] = Marinobacterium stanieri, ATCC 27130, 24 h, read-out: MIC
[6] = Aliivibrio fischeri, ATCC 7744, 24 h, read-out: MIC
[7] = Pseudoalteromonas haloplanktis, 24 h, read-out: MIC

| SMILES | MIC (Cobetia marina) | MIC (Marinobacterium stanieri) | MIC (Aliivibrio fischeri) | MIC [1] | EC50 (Amphibalanus amphitrite; [3]) | MIC (Cobetia marina; [4]) | MIC (Marinobacterium stanieri; [5]) | MIC (Aliivibrio fischeri; [6]) | MIC [1, 7] | LC50 at 24 h [2] | EC50 (Amphibalanus amphitrite) |
| --- | --- | --- | --- | --- | --- | --- | --- | --- | --- | --- | --- |
| COc1cc(C)c(O)c(C/C=C(\C)CC(=O)/C=C(\C)CCCC(C)C(=O)C(O)C=C(C)C)c1 (stereo in doubt; 4) | >100 mg/L | >100 mg/L | >100 mg/L | >100 mg/L | > 100 mg/L | – | – | – | – | – | – |
| COc1cc(C)c(O)c(C/C=C(\C)CC(=O)/C=C(/C)CCCC(C)C(O)C(=O)C=C(C)C)c1 (stereo not given) | – | – | – | – | > 100 mg/L | > 100 mg/L | > 100 mg/L | > 100 mg/L | > 100 mg/L | > 100 mg/L | – |
| COc1cc(C)c(O)c(C/C=C(\C)CC(=O)/C=C(\C)CCCC(C)C(=O)C(O)C=C(C)C)c1 (stereo in doubt; 3) | 5 mg/L (≈ 10.9 µM) | 5 mg/L (≈ 10.9 µM) | 5 mg/L (≈ 10.9 µM) | 10 mg/L (≈ 21.9 µM) | – | – | – | – | – | > 100 mg/L | – |
| COc1cc(C)c(O)c(C/C=C(\C)CC(=O)/C=C(\C)CCCC(C)C(O)C(=O)C=C(C)C)c1 (stereo in doubt; 9) | 2.5 mg/L (≈ 5.47 µM) | 1 mg/L (≈ 2.19 µM) | 2.5 mg/L (≈ 5.47 µM) | 1 mg/L (≈ 2.19 µM) | – | – | – | – | – | – | 4 mg/L (≈ 8.76 µM) |
| COc1cc(C)c(O)c(C/C=C(\C)CC(=O)/C=C(/C)CCCC(C)C(=O)C(O)C=C(C)C)c1 (stereo not given) | – | – | – | – | 1 mg/L (≈ 2.19 µM) | 0.5 mg/L (≈ 1.09 µM) | 1 mg/L (≈ 2.19 µM) | 0.5 mg/L (≈ 1.09 µM) | 1 mg/L (≈ 2.19 µM) | 5 mg/L (≈ 10.9 µM) | – |
| COc1cc(C)c(O)c(C/C=C(\C)CC(O)/C=C(\C)CCCC(C)C(=O)C(O)C=C(C)C)c1 (stereo not given) | – | – | – | – | 5 mg/L (≈ 10.9 µM) | 1 mg/L (≈ 2.18 µM) | 1 mg/L (≈ 2.18 µM) | 0.5 mg/L (≈ 1.09 µM) | 1 mg/L (≈ 2.18 µM) | 10 mg/L (≈ 21.8 µM) | – |
| COc1cc(C)c2c(c1)C=CC(C)(CC(=O)/C=C(\C)CCCC(C)[C@@H](O)C(=O)C=C(C)C)O2 (stereo not given in full) | – | – | – | – | > 100 mg/L | > 100 mg/L | > 100 mg/L | > 100 mg/L | > 100 mg/L | > 100 mg/L | – |
| COc1cc(C)c(O)c(C/C=C(\C)CC(=O)/C=C(\C)CCCC(C)C(O)C(=O)C=C(C)C)c1 (stereo in doubt; 8) | 10 mg/L (≈ 21.9 µM) | 10 mg/L (≈ 21.9 µM) | 25 mg/L (≈ 54.7 µM) | 10 mg/L (≈ 21.9 µM) | – | – | – | – | – | > 100 mg/L | > 100 mg/L |
